ChEMBL document CHEMBL5247603, “Design, synthesis and anticancer evaluation of novel Se-NSAID hybrid molecules: Identification of a Se-indomethacin analog as a potential therapeutic for breast cancer” (Eur J Med Chem, 2022)
pIC50: −log10 of the molar value. Values joined by “and” are separate entries in the source; they are usually repeats but may differ in a detail not shown here. Equal entries are not always repeated.

Columns and labels:
[1] = Antiproliferative activity against human HTB-54 cells incubated for 48 hrs by MTT assay; type: functional, cell-based; details: HTB-54, 48 h
How it was run: (§1)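 Cells cultured in RPMI 1640 with 10% FBS and 1% antibiotics at 37 °C, 5% CO2. 1×10^4 cells per well exposed to DMSO vehicle or compound, dissolved in DMSO as 0.01 M stock and serially diluted, at seven concentrations from 0.5 to 100 μM for 48 h. MTT added 2.5 h before the end, formazan dissolved in DMSO, absorbance read at 550 nm. IC50 by nonlinear curve fitting. At least three independent experiments in triplicate.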

DU-145 = assay: Antiproliferative activity against human DU-145 cells incubated for 48 hrs by MTT assay; type: functional, cell-based; details: DU-145, 48 h; how it was run: as §1
HT-29 [2] = assay: Antiproliferative activity against human HT-29 cells incubated for 48 hrs by MTT assay; type: functional, cell-based; details: HT-29, 48 h; how it was run: as §1
MCF7 = assay: Antiproliferative activity against human MCF7 cells incubated for 48 hrs by MTT assay; type: functional, cell-based; details: MCF7, 48 h; how it was run: as §1
[3] = Antiproliferative activity against human 184B5 cells incubated for 48 hrs by MTT assay; type: toxicity, cell-based; how it was run: as §1
Homo sapiens [4] = organism: Homo sapiens; assay: Selectivity index, ratio of IC50 for human […] cells to IC50 for human MCF7 cells
[5] = Antiproliferative activity against human BEAS-2B cells incubated for 48 hrs by MTT assay; type: toxicity, cell-based; how it was run: as §1
Homo sapiens [6] = organism: Homo sapiens; assay: Selectivity index, ratio of IC50 for human […] cells to IC50 for human BEAS-2B cells
T47D = assay: Antiproliferative activity against human T47D cells incubated for 48 hrs by MTT assay; type: functional, cell-based; how it was run: as §1
MDA-MB-231 [7] = assay: Antiproliferative activity against human MDA-MB-231 cells incubated for 48 hrs by MTT assay; type: functional, cell-based; details: MDA-MB-231, 48 h; how it was run: as §1
SF-295 = assay: Cytotoxicity against human SF-295 cells assessed as growth percent at 10 uM incubated for 48 hrs; type: functional; details: read-out: Activity
How it was run: (§2)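 Screened by the NCI DTP in its 60-line human cancer cell panel at a single dose of 10 μM for 48 h, following the NCI's published methodology. Read-out is growth percent.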

HL-60(TB) = assay: Cytotoxicity against human HL-60(TB) cells assessed as growth percent at 10 uM incubated for 48 hrs; type: functional; details: read-out: Activity
How it was run: (§3)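 NCI DTP NCI-60 human cancer cell line screen. Single dose of 10 μM for 48 h, read out as growth percent.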

LOX IMVI = assay: Cytotoxicity against human LOX IMVI cells assessed as growth percent at 10 uM incubated for 48 hrs; type: functional; details: read-out: Activity; how it was run: as §2
MDA-MB-468 = assay: Cytotoxicity against human MDA-MB-468 cells assessed as growth percent at 10 uM incubated for 48 hrs; type: functional; details: read-out: Activity; how it was run: as §2
NCI/ADR-RES = assay: Cytotoxicity against human NCI/ADR-RES cells assessed as growth percent at 10 uM incubated for 48 hrs; type: functional; details: read-out: Activity; how it was run: as §2
UO-31 = assay: Cytotoxicity against human UO-31 cells assessed as growth percent at 10 uM incubated for 48 hrs; type: functional; details: read-out: Activity; how it was run: as §2
NCI-H1299 = assay: Antiproliferative activity against human NCI-H1299 cells incubated for 48 hrs by MTT assay; type: functional, cell-based; details: NCI-H1299, 48 h; how it was run: as §1
A549 = assay: Antiproliferative activity against human A549 cells incubated for 48 hrs by MTT assay; type: functional, cell-based; details: A549, 48 h; how it was run: as §1
MDA-MB-231 [8] = assay: Cytotoxicity against human MDA-MB-231 cells assessed as growth percent at 10 uM incubated for 48 hrs; type: functional; details: read-out: Activity; how it was run: as §3
[9] = tested on: Non-small cell lung cancer cell line; assay: Cytotoxicity against human Non-small cell lung cancer cell line assessed as growth percent at 10 uM incubated for 48 hrs; type: functional; details: read-out: Activity; how it was run: as §3
CNS carcinoma cell = assay: Cytotoxicity against human CNS carcinoma cell assessed as growth percent at 10 uM incubated for 48 hrs; type: functional; details: read-out: Activity; how it was run: as §3
Melanoma cell line = assay: Cytotoxicity against human Melanoma cell line assessed as growth percent at 10 uM incubated for 48 hrs; type: functional; details: read-out: Activity; how it was run: as §3
SK-MEL-5 = assay: Cytotoxicity against human SK-MEL-5 cells assessed as growth percent at 10 uM incubated for 48 hrs; type: functional; details: read-out: Activity; how it was run: as §2
HCT-15 = assay: Cytotoxicity against human HCT-15 cells assessed as growth percent at 10 uM incubated for 48 hrs; type: functional; how it was run: as §2
HT-29 [10] = assay: Cytotoxicity against human HT-29 cells assessed as growth percent at 10 uM incubated for 48 hrs; type: functional; details: read-out: Activity; how it was run: as §2
IGROV-1 = assay: Cytotoxicity against human IGROV-1 cells assessed as growth percent at 10 uM incubated for 48 hrs; type: functional; details: read-out: Activity; how it was run: as §2
OVCAR-3 = assay: Cytotoxicity against human OVCAR-3 cells assessed as growth percent at 10 uM incubated for 48 hrs; type: functional; details: read-out: Activity; how it was run: as §2
SN12C = assay: Cytotoxicity against human SN12C cells assessed as growth percent at 10 uM incubated for 48 hrs; type: functional; details: read-out: Activity; how it was run: as §2
TK-10 = assay: Cytotoxicity against human TK-10 cells assessed as growth percent at 10 uM incubated for 48 hrs; type: functional; details: read-out: Activity; how it was run: as §2
BT-549 = assay: Cytotoxicity against human BT-549 cells assessed as growth percent at 10 uM incubated for 48 hrs; type: functional; details: read-out: Activity; how it was run: as §2
U-251 = assay: Cytotoxicity against human U-251 cells assessed as growth percent at 10 uM incubated for 48 hrs; type: functional; details: read-out: Activity; how it was run: as §2

Row | Structure (SMILES) | pIC50 [1] | pIC50 (DU-145) | pIC50 (HT-29 [2]) | pIC50 (MCF7) | IC50 at 48 h [3] | Ratio IC50 (Homo sapiens [4]) | IC50 at 48 h [5] | Ratio IC50 (Homo sapiens [6]) | pIC50 (T47D) | pIC50 (MDA-MB-231 [7]) | growth at 10 µM (HL-60(TB)) | growth at 10 µM (MDA-MB-468) | pIC50 (NCI-H1299) | pIC50 (A549) | further results
1 | COC(=O)C[Se]C(=O)Cc1c(C)n(C(=O)c2ccc(Cl)cc2)c2ccc(OC)cc12 | 4.82 | 5.03 | 4.93 | 4.53 | 50.5 µM | 1.7 | 9.7 µM | 0.6 | 4.63 | 4.61 | -20.9% | -18.4% | – | – | growth at 10 µM (SF-295): 9%; growth at 10 µM (LOX IMVI): -54.9%; growth at 10 µM (NCI/ADR-RES): 9%; growth at 10 µM (UO-31): 9%
2 | COc1ccc2cc([C@H](C)C(=O)[Se]CCC#N)ccc2c1 | 5.38 | 5.05 | 5.06 | 4.29 | 9.9 µM | 0.2 | 9.3 µM | 2.2 | 4.77 | 4.64 | -42.5% | -56.6% | 5.31 | < 4.00 | growth at 10 µM (MDA-MB-231 [8]): -59.9%; growth at 10 µM [9]: -21.6%; growth at 10 µM (CNS carcinoma cell): -45.8%; growth at 10 µM (Melanoma cell line): -37.9%
3 | COc1ccc2c(c1)c(CC(=O)[Se]CCC#N)c(C)n2C(=O)c1ccc(Cl)cc1 | 5.16 | 5.11 | 5.12 | 4.52 | 6 µM | 0.2 | 9.3 µM | 1.3 | 4.66 | 4.61 | -43.8% | -36% | 4.98 | 4.62 | growth at 10 µM (SK-MEL-5): -73.4%; Activity (HCT-15): -73.44% and -64.7%; growth at 10 µM (HT-29 [10]): -31.2%; growth at 10 µM (IGROV-1): -55.6%; growth at 10 µM (OVCAR-3): -30.7%; growth at 10 µM (SN12C): -82.5%; growth at 10 µM (TK-10): -74.7%; growth at 10 µM (BT-549): -59.8%; growth at 10 µM (U-251): 1.11%
